According to ChEMBL document CHEMBL3217692, “Synthesis and cytotoxicity evaluation of novel pyrido[3,4-d]pyrimidine derivatives as potential anticancer agents” (2012):

Legend:
Type in all cases: functional
[1] = Cytotoxicity against human UO31 cells assessed as cell growth at 10 uM after 48 hrs by sulforhodamine B assay relative to control; conditions: UO-31, 48 h, read-out: Activity
In short: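 NCI-60 single-dose screen. Cells were grown in RPMI 1640 with 5% FBS and 2 mM L-glutamine, seeded at 5000–40 000 cells/well according to doubling time, and pre-incubated 24 h at 37 °C, 5% CO2. Time-zero plates were TCA-fixed at dosing. Compound in DMSO was given at 10 μM for 48 h. Cells were then fixed in cold TCA, stained with 0.4% SRB, solubilised in 10 mM Tris base and read at 515 nm. Growth % was calculated from time-zero, control and treated absorbances.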

[2] = tested on: MDA-MB-468; experiment: Cytotoxicity against human MDA-MB-468 cells assessed as cell growth at 10 uM after 48 hrs by sulforhodamine B assay relative to control; conditions: MDA-MB-468, 48 h, read-out: Activity
In short: (§1)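 Adherent cells were grown in RPMI 1640 with 5% FBS and 2 mM L-glutamine, seeded at 5000–40 000 cells/well by doubling time, and held 24 h at 37 °C, 5% CO2 before drug. Time-zero plates were TCA-fixed. Compound in DMSO, single dose 10 μM, 48 h. Cells were fixed with cold TCA (final 10%, 60 min, 4 °C) and stained with 0.4% SRB. Bound dye was dissolved in 10 mM Tris base and read at 515 nm. Percent growth was derived from time-zero, control and treated absorbances.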

[3] = tested on: MCF7; experiment: Cytotoxicity against human MCF7 cells assessed as cell growth at 10 uM after 48 hrs by sulforhodamine B assay relative to control; conditions: MCF7, 48 h, read-out: Activity; in short: as §1

## COc1nccc2c(Nc3ccccc3)nc(N)nc12
[1]
  growth at 10 µM: 88.3%
[2]
  growth at 10 µM: 56.5%
[3]
  growth at 10 µM: 78.5%

## COc1nccc2c(Nc3ccc(Cl)cc3)nc(N)nc12
[1]
  growth at 10 µM: 42.9%
[2]
  growth at 10 µM: 60%
[3]
  growth at 10 µM: 62.2%

## COc1ccc(Nc2nc(N)nc3c(OC)nccc23)cc1
[1]
  growth at 10 µM: 57.7%
[2]
  growth at 10 µM: 76.3%
[3]
  growth at 10 µM: 73%

## COc1nccc2c(Sc3ccccc3)nc(N)nc12
[1]
  growth at 10 µM: 75.3%
[2]
  growth at 10 µM: 112%
[3]
  growth at 10 µM: 91.9%

## COc1nccc2c(-c3ccccc3)nc(N)nc12
[1]
  growth at 10 µM: 93.8%
[2]
  growth at 10 µM: 98.2%
[3]
  growth at 10 µM: 96.5%

## COc1ccc(-c2nc(N)nc3c(OC)nccc23)cc1
[1]
  growth at 10 µM: 108%
[2]
  growth at 10 µM: 97.9%
[3]
  growth at 10 µM: 86.3%

## COc1nccc2c(-c3ccc(Cl)cc3)nc(N)nc12
[1]
  growth at 10 µM: 86.2%
[2]
  growth at 10 µM: 90.3%
[3]
  growth at 10 µM: 75.3%

## Nc1nc(Nc2ccccc2)c2ccnc(O)c2n1
[1]
  growth at 10 µM: 73.7%
[2]
  growth at 10 µM: 126%
[3]
  growth at 10 µM: 80.8%

## Nc1nc(Nc2ccc(Cl)cc2)c2ccnc(O)c2n1
[1]
  growth at 10 µM: 54.5%
[2]
  growth at 10 µM: 135%
[3]
  growth at 10 µM: 81%

## COc1ccc(Nc2nc(N)nc3c(O)nccc23)cc1
[1]
  growth at 10 µM: 64.6%
[2]
  growth at 10 µM: 118%
[3]
  growth at 10 µM: 79.7%

## Nc1nc(Sc2ccccc2)c2ccnc(O)c2n1
[1]
  growth at 10 µM: 86.8%
[2]
  growth at 10 µM: 120%
[3]
  growth at 10 µM: 91.6%

## Nc1nc(-c2ccccc2)c2ccnc(O)c2n1
[1]
  growth at 10 µM: 91.9%
[2]
  growth at 10 µM: 101%
[3]
  growth at 10 µM: 111%

## COc1ccc(-c2nc(N)nc3c(O)nccc23)cc1
[1]
  growth at 10 µM: 94.6%
[2]
  growth at 10 µM: 110%
[3]
  growth at 10 µM: 95.7%

## Nc1nc(-c2ccc(Cl)cc2)c2ccnc(O)c2n1
[1]
  growth at 10 µM: 96.9%
[2]
  growth at 10 µM: 108%
[3]
  growth at 10 µM: 94.1%

## Nc1nc(-c2cccc(F)c2)c2ccnc(O)c2n1
[1]
  growth at 10 µM: 117%
[2]
  growth at 10 µM: 107%
[3]
  growth at 10 µM: 83.3%
